Measurements from ChEMBL document CHEMBL1806495, “Phenylpropenamide derivatives: anti-hepatitis B virus activity of the Z isomer, SAR and the search for novel analogs” (Bioorg Med Chem Lett, 2011).
Each block holds one molecule with its values, some of them ahead of it. Active and inactive are the calls of the source. The calls are words filed in the database; no cut-off is given here.

Legend:
Hepatitis B virus [1] = assay: Antiviral activity against HBV infected in human HepAD38 cells assessed as inhibition of viral DNA synthesis after 3 days; format: functional; conditions: HePAD38, 72 h
In short: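 Anti-HBV readout in the Hep AD38 cellular assay: the value is reported as EC90, the compound concentration that inhibits viral DNA synthesis by 90%.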

[2] = Cytotoxicity against human HepAD38 cells; format: cell-based
In short: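 Viability of Hep AD38 cells measured within the same cellular assay. The value is reported as CC90, the drug concentration that reduces cell viability by 90%.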

Hepatitis B virus [3] = assay: Antiviral activity against HBV infected in human HepAD38 cells assessed as inhibition of viral DNA synthesis up to 100 uM after 3 days; format: functional, organism-based

SMILES: O=C(C1=C(c2ccccc2)CCN1C(=O)c1ccc(Br)cc1)N1CCCCC1
EC90 (Hepatitis B virus [1]): > 10 µM
CC90 [2]: > 10 µM

SMILES: O=C(N/C(C(=O)N1CCCCC1)=C(\Cl)c1ccccc1)c1ccc([N+](=O)[O-])cc1Br
EC90 (Hepatitis B virus [1]): 4.06 µM
CC90 [2]: > 10 µM

SMILES: COc1ccccc1/C(Cl)=C(/NC(=O)c1ccc([N+](=O)[O-])cc1)C(=O)N1CCCCC1
EC90 (Hepatitis B virus [1]): 0.56 µM
CC90 [2]: > 10 µM

SMILES: COc1ccccc1/C(Br)=C(/NC(=O)c1ccc([N+](=O)[O-])cc1)C(=O)N1CCCC1
EC90 (Hepatitis B virus [1]): 0.39 µM
CC90 [2]: > 10 µM

SMILES: COc1ccccc1/C(Cl)=C(/NC(=O)c1ccc([N+](=O)[O-])cc1)C(=O)N1CCCC1
EC90 (Hepatitis B virus [1]): 1.69 µM
CC90 [2]: > 10 µM

SMILES: O=C(N/C(C(=O)N1CCCCC1)=C(\Br)c1cccc2c1OCO2)c1ccc([N+](=O)[O-])cc1
EC90 (Hepatitis B virus [1]): 1.25 µM
CC90 [2]: > 10 µM

SMILES: COc1ccccc1C1=C(C(=O)N2CCCCC2)N(C(=O)c2ccccc2)CC1
EC90 (Hepatitis B virus [1]): > 10 µM
CC90 [2]: > 10 µM

SMILES: O=C(N/C(C(=O)N1CCCCC1)=C(\Cl)c1ccccc1)c1ccc([N+](=O)[O-])cc1C(F)(F)F
EC90 (Hepatitis B virus [1]): > 10 µM
CC90 [2]: > 10 µM

SMILES: C/C(=C(/NC(=O)c1ccc(Br)cc1)C(=O)N1CCCCC1)c1ccccc1
EC90 (Hepatitis B virus [1]): 3.92 µM
CC90 [2]: > 10 µM

SMILES: O=C(C1=C(c2ccccc2)CCN1C(=O)c1ccccc1)N1CCCCC1
EC90 (Hepatitis B virus [1]): > 10 µM
CC90 [2]: > 10 µM

SMILES: O=C(c1c(-c2ccccc2)ccn1C(=O)c1ccccc1)N1CCCCC1
EC90 (Hepatitis B virus [1]): > 10 µM
CC90 [2]: > 10 µM

SMILES: O=C(N/C(C(=O)N1CCCCC1)=C(\Cl)c1ccccc1)c1ccc([N+](=O)[O-])cc1[N+](=O)[O-]
EC90 (Hepatitis B virus [1]): > 10 µM
CC90 [2]: > 10 µM

SMILES: O=C(N/C(C(=O)N1CCCCC1)=C(/Cl)c1ccccc1)c1ccccc1
inhibition (Hepatitis B virus [3]): inactive

SMILES: O=C(C1C(c2ccccc2)CCN1C(=O)c1ccc(Br)cc1)N1CCCCC1 (stereo unspecified)
EC90 (Hepatitis B virus [1]): > 10 µM
CC90 [2]: > 10 µM

SMILES: O=C(c1c(-c2ccccc2)ccn1C(=O)c1ccc(Br)cc1)N1CCCCC1
EC90 (Hepatitis B virus [1]): > 10 µM
CC90 [2]: > 10 µM

SMILES: COc1cc([N+](=O)[O-])ccc1C(=O)N/C(C(=O)N1CCCCC1)=C(\Cl)c1ccccc1
EC90 (Hepatitis B virus [1]): > 10 µM
CC90 [2]: > 10 µM

SMILES: O=C(N/C(C(=O)N1CCCCC1)=C(\Cl)c1cccc2c1OCO2)c1ccc([N+](=O)[O-])cc1
EC90 (Hepatitis B virus [1]): 4.66 µM
CC90 [2]: > 10 µM

SMILES: O=C(C1C(c2ccccc2)CCN1C(=O)c1ccccc1)N1CCCCC1 (stereo unspecified)
EC90 (Hepatitis B virus [1]): > 10 µM
CC90 [2]: > 10 µM

Further lines, with some results ahead:

EC90 (Hepatitis B virus [1]): > 10 µM
SMILES: CS(=O)(=O)c1ccc(C(=O)N/C(C(=O)N2CCCCC2)=C(\Cl)c2ccccc2)cc1
CC90 [2]: > 10 µM

EC90 (Hepatitis B virus [1]): 6.43 µM
SMILES: CC1CCCN(C(=O)/C(NC(=O)c2ccccc2)=C(/Cl)c2ccccc2)C1 (stereo unspecified)
CC90 [2]: > 10 µM

EC90 (Hepatitis B virus [1]): 1.92 µM
SMILES: C/C(=C(/NC(=O)c1ccc(Cl)cc1)C(=O)N1CCCCC1)c1ccccc1
CC90 [2]: > 10 µM

EC90 (Hepatitis B virus [1]): > 10 µM
SMILES: COc1ccc(C(=O)N/C(C(=O)N2CCCCC2)=C(\Cl)c2ccccc2)cc1
CC90 [2]: > 10 µM

EC90 (Hepatitis B virus [1]): 1.25 µM
SMILES: O=C(N/C(C(=O)N1CCCCC1)=C(\Cl)c1ccccc1)c1ccc(Cl)cc1
CC90 [2]: > 10 µM

EC90 (Hepatitis B virus [1]): 2.17 µM
SMILES: O=C(N/C(C(=O)N1CCCCC1)=C(\Cl)c1ccccc1)c1ccc(F)cc1
CC90 [2]: > 10 µM

EC90 (Hepatitis B virus [1]): 5.51 µM
SMILES: O=C(N/C(C(=O)N1CCCCC1)=C(\Cl)c1ccccc1)c1ccccc1
CC90 [2]: > 10 µM

EC90 (Hepatitis B virus [1]): > 10 µM
SMILES: O=C(N/C(C(=O)N1CCCCC1)=C(\Cl)c1ccc(Cl)cc1)c1ccccc1
CC90 [2]: > 10 µM

EC90 (Hepatitis B virus [1]): 1.81 µM
SMILES: O=C(N/C(C(=O)N1CCCCC1)=C(\Cl)c1ccccc1F)c1ccccc1
CC90 [2]: > 10 µM

EC90 (Hepatitis B virus [1]): > 10 µM
SMILES: Cc1ccc(/C(Cl)=C(/NC(=O)c2ccccc2)C(=O)N2CCCCC2)cc1
CC90 [2]: > 10 µM

EC90 (Hepatitis B virus [1]): 1.8 µM
SMILES: Cc1ccccc1/C(Cl)=C(/NC(=O)c1ccccc1)C(=O)N1CCCCC1
CC90 [2]: > 10 µM

EC90 (Hepatitis B virus [1]): > 10 µM
SMILES: O=C(N/C(C(=O)N1CCCC(F)(F)C1)=C(\Cl)c1ccccc1)c1ccccc1
CC90 [2]: > 10 µM

EC90 (Hepatitis B virus [1]): 1.67 µM
SMILES: O=C(N/C(C(=O)N1CCCCC1)=C(\Cl)c1ccccc1)c1ccc([N+](=O)[O-])cc1
CC90 [2]: > 10 µM

EC90 (Hepatitis B virus [1]): 2.78 µM
SMILES: COc1ccccc1/C(Br)=C(/NC(=O)c1ccccc1)C(=O)N1CCOCC1
CC90 [2]: > 10 µM

EC90 (Hepatitis B virus [1]): > 10 µM
SMILES: O=C(N/C(C(=O)N1CCOCC1)=C(\Cl)c1ccccc1)c1ccccc1
CC90 [2]: > 10 µM

EC90 (Hepatitis B virus [1]): 6.04 µM
SMILES: O=C(N/C(C(=O)N1CCCCC1)=C(\Cl)c1ccccc1)c1ccc(Br)cc1
CC90 [2]: > 10 µM

EC90 (Hepatitis B virus [1]): 2.9 µM
SMILES: Cc1ccc(C(=O)N/C(C(=O)N2CCCCC2)=C(\Cl)c2ccccc2)cc1
CC90 [2]: > 10 µM

EC90 (Hepatitis B virus [1]): 4.72 µM
SMILES: COc1ccccc1/C(Cl)=C(/NC(=O)c1ccccc1)C(=O)N1CCOCC1
CC90 [2]: > 10 µM

EC90 (Hepatitis B virus [1]): 0.91 µM
SMILES: O=C(N/C(C(=O)N1CCCCC1)=C(\Br)c1ccccc1)c1ccc(Cl)cc1
CC90 [2]: > 10 µM

EC90 (Hepatitis B virus [1]): 1.71 µM
SMILES: COc1ccccc1/C(Cl)=C(/NC(=O)c1ccccc1)C(=O)N1CCCCC1
CC90 [2]: > 10 µM

EC90 (Hepatitis B virus [1]): 5.9 µM
SMILES: O=C(N/C(C(=O)N1CCCCC1)=C(\Br)c1ccccc1)c1ccccc1
CC90 [2]: > 10 µM

EC90 (Hepatitis B virus [1]): > 10 µM
SMILES: CN1CCN(C(=O)/C(NC(=O)c2ccccc2)=C(/Cl)c2ccccc2)CC1
CC90 [2]: > 10 µM

EC90 (Hepatitis B virus [1]): 9.9 µM
SMILES: O=C(N/C(C(=O)N1CCCCC1)=C(\Cl)c1cccc2c1OCO2)c1ccccc1
CC90 [2]: > 10 µM
